Results as given in ChEMBL document CHEMBL1146591, “New polyhydroxy sterols: proteasome inhibitors from a marine sponge Acanthodendrilla sp” (J Nat Prod, 2003).
Converted amounts (≈) assume the structure as drawn. The source made the active and inactive calls. The calls are words filed in the database; no cut-off is given here.

Key:
[1] = Inhibition of chymotrypsin like activity of partially purified rat liver proteasome; format: subcellular
Method in brief: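 Enzyme: proteasome-enriched pellet from rat liver homogenate (300 000g, 2 h). Preincubated with inhibitor 10 min at 30 °C in 50 mM Tris-HCl pH 7.8, 1 mM DTT, 5 mM EDTA, 0.02% SDS. Then 0.05 mM Suc-LLVY-MCA added, 1 h at 30 °C, stopped with 10% SDS, AMC fluorescence read (ex 380/em 460 nm). IC50 from duplicate measurements.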

[2] = system: HeLa; test: Cytotoxicity against human HeLa cells after 3 days by MTT assay; format: functional, cell-based; settings: 72 h
Method in brief: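 HeLa cells grown in DMEM with 10% fetal calf serum, penicillin and streptomycin, 37 °C, 5% CO2. Seeded at 3 × 10^3 cells/well, precultured 1 day, then given compounds at various concentrations for 3 days at 37 °C. MTT (0.2 mg/mL in medium) added for 4 h, then DMSO, and OD read at 570 nm.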

[3] = species: Rattus norvegicus; test: Inhibition of chymotrypsin like activity of partially purified rat liver proteasome at 100 ug/mL; format: subcellular
Method in brief: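 Enzyme: proteasome-enriched pellet from rat liver (300 000g, 2 h). Preincubated with test material 10 min at 30 °C in 50 mM Tris-HCl pH 7.8, 1 mM DTT, 5 mM EDTA, 0.02% SDS. Then 0.05 mM Suc-LLVY-MCA added for 1 h at 30 °C. Stopped with 10% SDS and AMC fluorescence read (ex 380/em 460 nm).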

SMILES | IC50 [1] | IC50 [2] | Activity [3]
CC(=O)O[C@@H]1[C@@H]2[C@@H](OC(C)=O)C=C3[C@H](CC[C@]4(C)[C@@H]([C@@](C)(O)[C@H](O)CCC(C)C)CC[C@@H]34)[C@@]2(C)CC[C@@H]1O [AGOSTEROL C2] | 23 µg/mL (≈ 43 µM) | > 25 µg/mL | 
CC(=O)O[C@@H]1[C@@H]2[C@@H](OC(C)=O)C=C3[C@H]([C@H](O)C[C@]4(C)[C@@H]([C@H](C)[C@H](O)CCC(C)C)CC[C@@H]34)[C@@]2(C)CC[C@@H]1O [AGOSTEROL F] | 35 µg/mL (≈ 65.5 µM) | 16 µg/mL (≈ 29.9 µM) | 
C/C=C(\C[C@@H](O)[C@@H](C)[C@H]1CC[C@H]2C3=C[C@H](OC(C)=O)[C@H]4[C@@H](OC(C)=O)[C@@H](OC(C)=O)CC[C@]4(C)[C@H]3[C@H](O)C[C@]12C)C(C)C [AGOSTEROL A3] |  | 10 µg/mL (≈ 16.6 µM) | inactive
C=C(CC(O)C(C)(O)[C@H]1CC[C@H]2C3=C[C@H](OC(C)=O)[C@H]4[C@@H](OC(C)=O)[C@@H](O)CC[C@]4(C)[C@H]3CC[C@]12C)C(C)C (stereo not given in full) [AGOSTEROL C7] | 20 µg/mL (≈ 36.6 µM) | > 25 µg/mL | 
CC(=O)O[C@@H]1[C@@H]2[C@@H](OC(C)=O)C=C3[C@H]([C@H](OC(C)=O)C[C@]4(C)[C@@H]([C@H](C)[C@H](O)CCC(C)C)CC[C@@H]34)[C@@]2(C)CC[C@@H]1O [AGOSTEROL G] | 100 µg/mL (≈ 173 µM) | 8.8 µg/mL (≈ 15.3 µM) | 
CC(=O)O[C@@H]1[C@@H]2[C@@H](OC(C)=O)C=C3[C@H](CC[C@]4(C)[C@@H]([C@@](C)(O)[C@H](O)CCC(C)C)CC[C@@H]34)[C@@]2(C)CC[C@@H]1OC(C)=O [AGOSTEROL D2] | 90 µg/mL (≈ 156 µM) | 23 µg/mL (≈ 39.9 µM) | 
CC(=O)O[C@@H]1[C@@H]2[C@@H](OC(C)=O)C=C3[C@@H]4CC[C@H]([C@H](C)[C@H](O)CCC(C)C)[C@@]4(C)CC[C@]3(O)[C@@]2(C)CC[C@@H]1OC(C)=O [AGOSTEROL E] |  | 25 µg/mL (≈ 43.3 µM) | inactive
CC(=O)O[C@@H]1[C@@H]2[C@@H](OC(C)=O)C=C3[C@H]([C@H](O)C[C@]4(C)[C@@H]([C@H](C)[C@H](O)CCC(C)C)CC[C@@H]34)[C@@]2(C)CC[C@@H]1OC(C)=O [AGOSTEROL A] | 50 µg/mL (≈ 86.7 µM) | 25 µg/mL (≈ 43.3 µM) | 
C/C=C(\C[C@@H](O)[C@@H](C)[C@H]1CC[C@H]2C3=C[C@H](OC(C)=O)[C@H]4[C@@H](OC(C)=O)[C@@H](OC(C)=O)CC[C@]4(C)[C@@]3(O)CC[C@]12C)C(C)C [AGOSTEROL E3] |  | 14 µg/mL (≈ 23.2 µM) | inactive
CC(=O)O[C@@H]1[C@@H]2[C@@H](OC(C)=O)C=C3[C@H](CC[C@]4(C)[C@@H]([C@H](C)[C@H](O)CCC(C)C)CC[C@@H]34)[C@@]2(C)CC[C@@H]1O [AGOSTEROL C] | 10 µg/mL (≈ 19.3 µM) | 22 µg/mL (≈ 42.4 µM) | 
